Data taken from ChEMBL document CHEMBL1124186, “Synthesis and evaluation of tylosin-related macrolides modified at the aldehyde function: a new series of orally effective antibiotics” (1988).
Values after ≈ are worked out from the molar mass of the structure shown.

Key:
[1] = system: Rattus norvegicus; experiment: Peripheral plasma levels in rats after oral administration of 100 mg/kg dose for 2 hr; type: functional, organism-based; parameters: dose 100 mg/kg
Summary of the method: (§1)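 Rats received 100 mg/kg orally and were sampled for peripheral plasma. Concentrations were measured by Micrococcus luteus agar-diffusion microbiological assay in Antibiotic Medium 1, with zone sizes converted using the standard curve for the appropriate compound. Each value is the average of three rats per time point.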

[2] = system: Enterococcus faecium; experiment: In vitro antimicrobial activity against Streptococcus faecium X66; type: functional, streptococcus fae-cium
[3] = system: Mus musculus; experiment: Peripheral plasma levels in mice after oral administration of 50 mg/kg dose for 1 hr; type: functional, organism-based; parameters: dose 50 mg/kg
Summary of the method: (§2)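 Mice were given the compound orally and sampled for peripheral plasma at each time point. Plasma was assayed microbiologically against Micrococcus luteus seeded in Antibiotic Medium 1. Inhibition zone sizes were read, and concentrations were calculated from each compound's own standard curve. Each value is the mean of five mice per time point.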

[4] = system: Rattus norvegicus; experiment: Peripheral plasma levels in rats after oral administration of 100 mg/kg dose for 4 hr; type: functional, organism-based; parameters: dose 100 mg/kg; summary of the method: as §1
[5] = system: Mus musculus; experiment: Peripheral plasma levels in mice after oral administration of 50 mg/kg dose for 2 hr; type: functional, organism-based; parameters: dose 50 mg/kg; summary of the method: as §2
[6] = system: Streptococcus pyogenes; experiment: In vivo effective dose against experimental infections in rodent caused by Streptococcus pyogenes C203 when administered orally; type: functional; details: po
[7] = system: Mus musculus; experiment: Peripheral plasma levels in mice after oral administration of 50 mg/kg dose for 0.5 hr; type: functional, organism-based; parameters: dose 50 mg/kg; summary of the method: as §2
[8] = system: Staphylococcus aureus; experiment: In vitro antimicrobial activity against Staphylococcus aureus X1; type: functional
[9] = system: Rattus norvegicus; experiment: Peripheral plasma levels in rats after oral administration of 100 mg/kg dose for 0.5 hr; type: functional, organism-based; parameters: dose 100 mg/kg; summary of the method: as §1
[10] = system: Mus musculus; experiment: Peripheral plasma levels in mice after oral administration of 50 mg/kg dose for 0.25 hr; type: functional, organism-based; parameters: dose 50 mg/kg; summary of the method: as §2
[11] = system: Streptococcus pyogenes; experiment: In vivo effective dose against experimental infections in rodent caused by Streptococcus pyogenes C203 when administered sc; type: functional
[12] = system: Staphylococcus epidermidis; experiment: In vitro antimicrobial activity against Staphylococcus epidermidis EPI1; type: functional
[13] = system: Mus musculus; experiment: Peripheral plasma levels in mice after oral administration of 100 mg/kg dose for 0.5 hr; type: functional, organism-based; parameters: dose 100 mg/kg; summary of the method: as §2
[14] = system: Haemophilus influenzae; experiment: In vitro antimicrobial activity against Haemophilus influenzae.; type: functional
[15] = system: Streptococcus pneumoniae; experiment: In vitro antimicrobial activity against Streptococcus pneumoniae; type: functional
[16] = system: Mus musculus; experiment: Peripheral plasma levels in mice after oral administration of 100 mg/kg dose for 1 hr; type: functional, organism-based; parameters: dose 100 mg/kg; summary of the method: as §2
[17] = system: Streptococcus pyogenes; experiment: In vitro antimicrobial activity against Streptococcus pyogenes C203; type: functional
[18] = system: Rattus norvegicus; experiment: Peripheral plasma levels in rats after oral administration of 100 mg/kg dose for 0.25 hr; type: functional, organism-based; parameters: dose 100 mg/kg; summary of the method: as §1
[19] = system: Rattus norvegicus; experiment: Peripheral plasma levels in rats after oral administration of 100 mg/kg dose for 1 hr; type: functional, organism-based; parameters: dose 100 mg/kg; summary of the method: as §1
[20] = system: Mus musculus; experiment: Peripheral plasma levels in mice after oral administration of 100 mg/kg dose for 0.25 hr; type: functional, organism-based; parameters: dose 100 mg/kg; summary of the method: as §2
[21] = system: Mus musculus; experiment: Peripheral plasma levels in mice after oral administration of 50 mg/kg dose for 4 hr; type: functional, organism-based; parameters: dose 50 mg/kg; summary of the method: as §2

Structure (SMILES) | Concentration [1] | MIC [2] | Concentration [3] | Concentration [4] | Concentration [5] | ED50 [6] | Concentration [7] | MIC [8] | Concentration [9] | Concentration [10] | ED50 [11] | MIC [12] | MIC [14] | MIC [15] | MIC [17] | Concentration [18] | Concentration [19] | also measured
CC[C@H]1OC(=O)C[C@@H](O)[C@H](C)[C@@H](O[C@@H]2O[C@H](C)[C@@H](O[C@H]3C[C@@](C)(O)[C@@H](O)[C@H](C)O3)[C@H](N(C)C)[C@H]2O)[C@@H](CCN2C(=O)c3ccccc3C2=O)C[C@@H](C)C(=O)/C=C/C(C)=C/[C@@H]1CO[C@@H]1O[C@H](C)[C@@H](O)[C@@H](OC)[C@H]1OC | 1.4 µg/mL | > 128 µg/mL | 1.6 µg/mL | 1.4 µg/mL | 1.3 µg/mL | 23 mg/kg | 2.2 µg/mL | 1 µg/mL (≈ 0.955 µM) | 1.6 µg/mL | 2.4 µg/mL | > 6.3 mg/kg | 1 µg/mL (≈ 0.955 µM) | > 128 µg/mL | 32 µg/mL (≈ 30.6 µM) | 2 µg/mL (≈ 1.91 µM) | 0.5 µg/mL | 2.1 µg/mL | Concentration [13]: 6 µg/mL; Concentration [16]: 6.9 µg/mL; Concentration [20]: 13.1 µg/mL
CC[C@H]1OC(=O)C[C@@H](O)[C@H](C)[C@@H](O[C@@H]2O[C@H](C)[C@@H](O)[C@H](N(C)C)[C@H]2O)[C@@H](CCF)C[C@@H](C)C(=O)/C=C/C(C)=C/[C@@H]1CO[C@@H]1O[C@H](C)[C@@H](O)[C@@H](OC)[C@H]1OC | 1.9 µg/mL | 8 µg/mL (≈ 10.3 µM) | 0.2 µg/mL | 1.5 µg/mL | 0.4 µg/mL | 8 mg/kg | < 0.1 µg/mL | 0.25 µg/mL (≈ 0.322 µM) | 0.5 µg/mL | < 0.1 µg/mL | 5 mg/kg | 0.12 µg/mL (≈ 0.155 µM) | 16 µg/mL (≈ 20.6 µM) | 2 µg/mL (≈ 2.58 µM) | 0.25 µg/mL (≈ 0.322 µM) | 0.3 µg/mL | 0.1 µg/mL | Concentration [21]: 0.1 µg/mL
